Assay results published in ChEMBL document CHEMBL3045292, “Synthesis and herbicidal activity of 2-(7-fluoro-3-oxo- 3,4-dihydro-2H-benzo[b][1,4]oxazin-6-yl)isoindoline-1,3-diones” (J Agric Food Chem, 2005).

How the values were obtained:
[1] = Phytotoxicity against Zea mays (maize) assessed as growth inhibition at 30 g/ha post-emergence treatment measured after 15 days by crop-selectivity assay; type: organism-based; settings: in vivo, read-out: GI
Procedure, shortened: (§1)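 Compounds were formulated as 100 g/L emulsifiable concentrates, with DMF as solvent and Tween-80 as emulsifier, then diluted in water to the required rate. They were sprayed on pot-grown plants in a greenhouse, in clay soil (pH 6.5, 1.6% organic matter, 37.3% clay, CEC 12.1 cmol/kg). Untreated and DMF-treated plants served as controls. Percent growth inhibition was scored visually 15 days after treatment.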

[2] = Phytotoxicity against Brassica rapa subsp. oleifera assessed as growth inhibition at 30 g/ha post-emergence treatment measured after 15 days by crop-selectivity assay; type: organism-based; settings: in vivo, read-out: GI
[3] = Phytotoxicity against Brassica rapa subsp. oleifera assessed as growth inhibition at 7.5 g/ha post-emergence treatment measured after 15 days by crop-selectivity assay; type: organism-based; settings: in vivo, read-out: GI
[4] = Phytotoxicity against Gossypium (cotton) assessed as growth inhibition at 7.5 g/ha post-emergence treatment measured after 15 days by crop-selectivity assay; type: organism-based; settings: in vivo, read-out: GI
[5] = Phytotoxicity against Triticum aestivum (wheat) assessed as growth inhibition at 150 g/ha pre-emergence treatment measured after 15 days by crop-selectivity assay; type: organism-based; settings: in vivo, read-out: GI
[6] = Phytotoxicity against Oryza sativa (rice) assessed as growth inhibition at 150 g/ha pre-emergence treatment measured after 15 days by crop-selectivity assay; type: organism-based; settings: in vivo, read-out: GI
[7] = Phytotoxicity against Brassica rapa subsp. oleifera assessed as growth inhibition at 150 g/ha pre-emergence treatment measured after 15 days by crop-selectivity assay; type: organism-based; settings: in vivo, read-out: GI
[8] = Phytotoxicity against Glycine max (soybean) assessed as growth inhibition at 150 g/ha pre-emergence treatment measured after 15 days by crop-selectivity assay; type: organism-based; settings: in vivo, read-out: GI
Gossypium [9] = assay: Phytotoxicity against Gossypium (cotton) assessed as growth inhibition at 150 g/ha pre-emergence treatment measured after 15 days by crop-selectivity assay; type: organism-based; settings: in vivo, other, 360 h
[10] = Phytotoxicity against Brassica rapa subsp. oleifera assessed as growth inhibition at 75 g/ha pre-emergence treatment measured after 15 days by crop-selectivity assay; type: organism-based; settings: in vivo, read-out: GI
Zea mays [11] = assay: Phytotoxicity against Zea mays (maize) assessed as growth inhibition at 30 g/ha pre-emergence treatment measured after 15 days by crop-selectivity assay; type: organism-based; settings: in vivo, other, 360 h; procedure, shortened: as §1
Glycine max [12] = assay: Phytotoxicity against Glycine max (soybean) assessed as growth inhibition at 30 g/ha pre-emergence treatment measured after 15 days by crop-selectivity assay; type: organism-based; settings: in vivo, other, 360 h
[13] = Phytotoxicity against Brassica rapa subsp. oleifera assessed as growth inhibition at 30 g/ha pre-emergence treatment measured after 15 days by crop-selectivity assay; type: organism-based; settings: in vivo, read-out: GI
Zea mays [14] = assay: Phytotoxicity against Zea mays (maize) assessed as growth inhibition at 15 g/ha pre-emergence treatment measured after 15 days by crop-selectivity assay; type: organism-based; settings: in vivo, other, 360 h; procedure, shortened: as §1
Gossypium [15] = assay: Phytotoxicity against Gossypium (cotton) assessed as growth inhibition at 30 g/ha pre-emergence treatment measured after 15 days by crop-selectivity assay; type: organism-based; settings: in vivo, other, 360 h
[16] = Phytotoxicity against Oryza sativa (rice) assessed as growth inhibition at 15 g/ha pre-emergence treatment measured after 15 days by crop-selectivity assay; type: organism-based; settings: in vivo, read-out: GI
Glycine max [17] = assay: Phytotoxicity against Glycine max (soybean) assessed as growth inhibition at 15 g/ha pre-emergence treatment measured after 15 days by crop-selectivity assay; type: organism-based; settings: in vivo, other, 360 h
Gossypium [18] = assay: Phytotoxicity against Gossypium (cotton) assessed as growth inhibition at 15 g/ha pre-emergence treatment measured after 15 days by crop-selectivity assay; type: organism-based; settings: in vivo, other, 360 h
Zea mays [19] = assay: Phytotoxicity against Zea mays (maize) assessed as growth inhibition at 7.5 g/ha pre-emergence treatment measured after 15 days by crop-selectivity assay; type: organism-based; settings: in vivo, other, 360 h; procedure, shortened: as §1
Triticum aestivum = assay: Phytotoxicity against Triticum aestivum (wheat) assessed as growth inhibition at 7.5 g/ha pre-emergence treatment measured after 15 days by crop-selectivity assay; type: organism-based; settings: in vivo, other, 360 h; procedure, shortened: as §1
[20] = Phytotoxicity against Glycine max (soybean) assessed as growth inhibition at 30 g/ha post-emergence treatment measured after 15 days by crop-selectivity assay; type: organism-based; settings: in vivo, read-out: GI
[21] = Phytotoxicity against Gossypium (cotton) assessed as growth inhibition at 30 g/ha post-emergence treatment measured after 15 days by crop-selectivity assay; type: organism-based; settings: in vivo, read-out: GI
[22] = Phytotoxicity against Zea mays (maize) assessed as growth inhibition at 15 g/ha post-emergence treatment measured after 15 days by crop-selectivity assay; type: organism-based; settings: in vivo, read-out: GI; procedure, shortened: as §1
[23] = Phytotoxicity against Oryza sativa (rice) assessed as growth inhibition at 15 g/ha post-emergence treatment measured after 15 days by crop-selectivity assay; type: organism-based; settings: in vivo, read-out: GI
[24] = Phytotoxicity against Brassica rapa subsp. oleifera assessed as growth inhibition at 15 g/ha post-emergence treatment measured after 15 days by crop-selectivity assay; type: organism-based; settings: in vivo, read-out: GI
[25] = Phytotoxicity against Glycine max (soybean) assessed as growth inhibition at 15 g/ha post-emergence treatment measured after 15 days by crop-selectivity assay; type: organism-based; settings: in vivo, read-out: GI
[26] = Phytotoxicity against Gossypium (cotton) assessed as growth inhibition at 15 g/ha post-emergence treatment measured after 15 days by crop-selectivity assay; type: organism-based; settings: in vivo, read-out: GI
[27] = tested on: Brassica rapa subsp. oleifera; assay: Phytotoxicity against Brassica rapa subsp. oleifera assessed as growth inhibition at 7.5 g/ha pre-emergence treatment measured after 15 days by crop-selectivity assay; type: organism-based; settings: in vivo, other, 360 h
Glycine max [28] = assay: Phytotoxicity against Glycine max (soybean) assessed as growth inhibition at 7.5 g/ha pre-emergence treatment measured after 15 days by crop-selectivity assay; type: organism-based; settings: in vivo, other, 360 h
Digitaria sanguinalis [29] = assay: Herbicidal activity against crabgrass Digitaria sanguinalis(hairy crabgrass) assessed as weed growth inhibition at post-emergence treatment […]; type: functional, organism-based
Procedure, shortened: (§2)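 Pot-grown plants in the greenhouse, in clay soil (pH 6.5, 1.6% organic matter, 37.3% clay, CEC 12.1 cmol/kg). Compound was made up as a 100 g/L emulsified concentrate (DMF, Tween-80), diluted in water and sprayed at 75 g ai/ha. Pre-emergence spraying was 24 h after sowing; post-emergence at two-leaf (dicots) or one-leaf (monocots) stage. Untreated and DMF controls. Percent growth inhibition scored visually 15 days post-treatment.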

Abutilon theophrasti = assay: Herbicidal activity against Abutilon theophrasti (velvetleaf) assessed as weed growth inhibition at post-emergence treatment […]; type: functional, organism-based; procedure, shortened: as §2
Digitaria sanguinalis [30] = assay: Herbicidal activity against crabgrass Digitaria sanguinalis(hairy crabgrass) assessed as weed growth inhibition at 75 g/ha post-emergence treatment […]; type: functional; settings: read-out: GI; procedure, shortened: as §2
Amaranthus blitum [31] = assay: Herbicidal activity against Amaranthus blitum assessed as weed growth inhibition at 75 g/ha post-emergence treatment […]; type: functional; settings: read-out: GI; procedure, shortened: as §2
Chenopodium album [32] = assay: Herbicidal activity against fat hen Chenopodium album assessed as weed growth inhibition at 75 g/ha post-emergence treatment […]; type: functional; settings: read-out: GI; procedure, shortened: as §2
Setaria viridis = assay: Herbicidal activity against Setaria viridis (green foxtail) assessed as weed growth inhibition at 75 g/ha pre-emergence treatment […]; type: functional; settings: read-out: GI; procedure, shortened: as §2
Echinochloa crus-galli = assay: Herbicidal activity against Echinochloa crus-galli (barnyard grass) (barnyard grass) assessed as weed growth inhibition at 75 g/ha pre-emergence treatment […]; type: functional; settings: read-out: GI; procedure, shortened: as §2
Digitaria sanguinalis [33] = assay: Herbicidal activity against crabgrass Digitaria sanguinalis(hairy crabgrass) assessed as weed growth inhibition at 75 g/ha pre-emergence treatment […]; type: functional; settings: read-out: GI; procedure, shortened: as §2
Amaranthus blitum [34] = assay: Herbicidal activity against Amaranthus blitum assessed as weed growth inhibition at 75 g/ha pre-emergence treatment […]; type: functional; settings: read-out: GI; procedure, shortened: as §2
Chenopodium album [35] = assay: Herbicidal activity against fat hen Chenopodium album assessed as weed growth inhibition at 75 g/ha pre-emergence treatment […]; type: functional; settings: read-out: GI; procedure, shortened: as §2

| SMILES | inhibition at 360 h [1] [%] | inhibition at 360 h [2] [%] | inhibition at 360 h [3] [%] | inhibition at 360 h [4] [%] | inhibition at 360 h [5] [%] | inhibition at 360 h [6] [%] | inhibition at 360 h [7] [%] | inhibition at 360 h [8] [%] | growth inhibition (GI) (Gossypium [9]) | inhibition at 360 h [10] [%] | growth inhibition (GI) (Zea mays [11]) | growth inhibition (GI) (Glycine max [12]) | inhibition at 360 h [13] [%] | growth inhibition (GI) (Zea mays [14]) | growth inhibition (GI) (Gossypium [15]) | inhibition at 360 h [16] [%] | growth inhibition (GI) (Glycine max [17]) | growth inhibition (GI) (Gossypium [18]) | growth inhibition (GI) (Zea mays [19]) | growth inhibition (GI) (Triticum aestivum) | further results |
| --- | --- | --- | --- | --- | --- | --- | --- | --- | --- | --- | --- | --- | --- | --- | --- | --- | --- | --- | --- | --- | --- |
| C#CCN1C(=O)COc2cc(F)c(N3C(=O)c4ccc(F)cc4C3=O)cc21 | > 10 | > 10 | > 10 | > 10 | > 10 | > 10 | > 10 | > 10 | Non-toxic | > 10 | Non-toxic | Non-toxic | > 10 | Non-toxic | Non-toxic | 1 | Non-toxic | Non-toxic | Non-toxic | Non-toxic | inhibition at 360 h [20]: > 10%; inhibition at 360 h [21]: > 10%; inhibition at 360 h [22]: 1%; inhibition at 360 h [23]: > 10%; inhibition at 360 h [24]: > 10%; inhibition at 360 h [25]: > 10%; inhibition at 360 h [26]: > 10%; growth inhibition (GI) [27]: Non-toxic; growth inhibition (GI) (Glycine max [28]): Non-toxic; IC50 (Digitaria sanguinalis [29]): 4.8 g/ha; IC50 (Abutilon theophrasti): 3.6 g/ha; inhibition of growth at 75 g/ha (Digitaria sanguinalis [30]): > 80%; inhibition of growth at 75 g/ha (Amaranthus blitum [31]): > 80%; inhibition of growth at 75 g/ha (Chenopodium album [32]): > 80%; inhibition of growth at 75 g/ha (Setaria viridis): > 80%; inhibition of growth at 75 g/ha (Echinochloa crus-galli): > 80%; inhibition of growth at 75 g/ha (Digitaria sanguinalis [33]): > 80%; inhibition of growth at 75 g/ha (Amaranthus blitum [34]): > 80%; inhibition of growth at 75 g/ha (Chenopodium album [35]): > 80% |
| C#CCN1C(=O)COc2cc(F)c(N3C(=O)C4=C(CCCC4)C3=O)cc21 [FLUMIOXAZIN] | > 10 | > 10 | > 10 | > 10 | > 10 | > 10 | > 10 | > 10 | Non-toxic | > 10 | Non-toxic | Non-toxic | > 10 | Non-toxic | Non-toxic | > 10 | Non-toxic | Non-toxic | Non-toxic | Non-toxic | inhibition at 360 h [20]: > 10%; inhibition at 360 h [21]: > 10%; inhibition at 360 h [22]: > 10%; inhibition at 360 h [23]: > 10%; inhibition at 360 h [24]: > 10%; inhibition at 360 h [25]: > 10%; inhibition at 360 h [26]: > 10%; growth inhibition (GI) [27]: Non-toxic; growth inhibition (GI) (Glycine max [28]): Non-toxic; IC50 (Digitaria sanguinalis [29]): 2.5 g/ha; IC50 (Abutilon theophrasti): 1 g/ha; inhibition of growth at 75 g/ha (Digitaria sanguinalis [30]): > 80%; inhibition of growth at 75 g/ha (Amaranthus blitum [31]): > 80%; inhibition of growth at 75 g/ha (Chenopodium album [32]): > 80%; inhibition of growth at 75 g/ha (Setaria viridis): > 80%; inhibition of growth at 75 g/ha (Echinochloa crus-galli): > 80%; inhibition of growth at 75 g/ha (Digitaria sanguinalis [33]): > 80%; inhibition of growth at 75 g/ha (Amaranthus blitum [34]): > 80%; inhibition of growth at 75 g/ha (Chenopodium album [35]): > 80% |
